Here are results for three molecules from ChEMBL document CHEMBL1135714, “New neplanocin analogues. 12. Alternative synthesis and antimalarial effect of (6'R)-6'-C-methylneplanocin A, a potent AdoHcy hydrolase inhibitor” (J Med Chem, 2002).

Assay [1] has as its system Plasmodium berghei. The experiment in a line: Parasitaemia (%) in tail blood smears from Plasmodium berghei infected ICR mice (Mus musculus) at 0.1-mg/kg/day for 4 days. The class given is functional. Put shortly: (§1)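 P. berghei NK 65-infected ICR mice, five per group. Compounds in DMSO were given intraperitoneally once daily for four consecutive days from day 0, at 0.1–20 mg/kg/day. Five infected DMSO-dosed mice served as controls. On day 4, Giemsa-stained tail-blood thin films were read by microscopy, with 1 × 10⁴ erythrocytes counted per film, to give % parasitemia.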

The test system of assay [2] is Plasmodium berghei. The experiment in a line: Parasitaemia (%) in tail blood smears from Plasmodium berghei infected ICR mice (Mus musculus) after 4 days. The class given is functional. Put shortly:
as §1

Assay [3] can be described thus: The compound was tested for survival of the ICR mice (infected with Plasmodium berghei) as a symptom indicative of toxicity on day 4, at a dose of 5 mg/kg/day. The class given is functional, Mus musculus. A digest of the protocol: (§2)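 P. berghei (NK 65 strain)-infected ICR mice, groups of five; compound in DMSO given intraperitoneally once daily for four consecutive days starting day 0; five infected DMSO-dosed mice as controls; survival counted on day 4 as toxicity indicator; Giemsa-stained tail blood smears, 1 × 10⁴ erythrocytes per film, for parasitemia.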

The nature of assay [4]: The compound was tested for survival of the ICR mice (infected with Plasmodium berghei) as a symptom indicative of toxicity on day 4, at a dose of 0.1 mg/kg/day. The class given is functional, Mus musculus. A digest of the protocol:
as §2

The test system of assay [5] is Plasmodium berghei. Nature of the assay: Parasitaemia (%) in tail blood smears from Plasmodium berghei infected ICR mice (Mus musculus) at 0.5-mg/kg/day for 4 days. The class given is functional. A digest of the protocol:
as §1

Assay [6] relates to Plasmodium berghei. Nature of the assay: Parasitaemia (%) in tail blood smears of Plasmodium berghei infected ICR mice (Mus musculus) at 5 mg/kg/day after 4 days. The class given is functional. A digest of the protocol: as §1
A short description of assay [7]: The compound was tested for survival of the ICR mice (infected with Plasmodium berghei) as a symptom indicative of toxicity on day 4, at a dose of 10 mg/kg/day. The class given is functional, Mus musculus. A digest of the protocol: as §2
For assay [8], the system named is Plasmodium berghei. Nature of the assay: Parasitaemia (%) in tail blood smears of Plasmodium berghei infected ICR mice (Mus musculus) at 10 mg/kg/day after 4 days. The class given is functional. Put shortly: as §1
Another assay deals with Plasmodium falciparum. Nature of the assay: In vitro antimalarial activity against Plasmodium falciparum.
Assay [9] in a line: The compound was tested for survival of the ICR mice (infected with Plasmodium berghei) as a symptom indicative of toxicity on day 4, at a dose of 0.5 mg/kg/day. The class given is functional, Mus musculus. Put shortly: as §2
Assay [10] can be described thus: The compound was tested for survival of the ICR mice (infected with Plasmodium berghei) as a symptom indicative of toxicity on day 4, at a dose of 2 mg/kg/day. The class given is functional, Mus musculus. A digest of the protocol:
as §2

In assay [11] the test system is KATO III stomach cancer cell line. The experiment in a line: The compound was tested for cytotoxicity against the growth of human gastric carcinoma cell line ( KATO III ). The class given is functional, cell-based.
In assay [12] the test system is Plasmodium berghei. Nature of the assay: Parasitaemia (%) in tail blood smears of Plasmodium berghei infected ICR mice (Mus musculus) at 2 mg/kg/day after 4 days. The class given is functional. A digest of the protocol:
as §1

The nature of assay [13]: The compound was tested for survival of the ICR mice (infected with Plasmodium berghei) as a symptom indicative of toxicity on day 4, at a dose of 20 mg/kg/day. The class given is functional, Mus musculus. Put shortly:
as §2

Assay [14] is described as follows: The compound was tested for survival of the ICR mice (infected with Plasmodium berghei) as a symptom indicative of toxicity on day 4, at a dose of 1.0 mg/kg/day. The class given is functional, Mus musculus. A digest of the protocol: as §2
Assay [15] is described as follows: The compound was tested for the dose required to cause 50% suppression of Plasmodium berghei growth in mice. It counts as functional, Mus musculus. A digest of the protocol: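 Four-day suppressive test in ICR mice infected with P. berghei NK 65, five per group. DMSO solutions were injected intraperitoneally daily on days 0–3 at 0.1–20 mg/kg/day, against infected DMSO-dosed controls. Day-4 parasitemia came from Giemsa-stained tail-blood smears, 1 × 10⁴ erythrocytes per film. EC50 is the dose giving 50% suppression of parasite growth.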

The test system of assay [16] is Plasmodium berghei. Nature of the assay: Parasitaemia (%) in tail blood smears of Plasmodium berghei infected ICR mice (Mus musculus) at 1.0 mg/kg/day after 4 days. The class given is functional. Put shortly:
as §1

The next assay has as its system Vero. Nature of the assay: The compound was tested for cytotoxicity against monkey kidney cell line ( Vero ). It counts as functional, cell-based. The note with it: Chlorocebus sabaeus.
Assay [17] deals with Plasmodium berghei. The experiment in a line: Parasitaemia (%) in tail blood smears from Plasmodium berghei infected ICR mice (Mus musculus) at 0.1 mg/kg/day for 4 days. The class given is functional. A digest of the protocol:
as §1

Assay [18] deals with Plasmodium berghei. Nature of the assay: Parasitaemia (%) in tail blood smears of Plasmodium berghei infected ICR mice (Mus musculus) at 20 mg/kg/day after 4 days. The class given is functional. Put shortly:
as §1

Assay [19] concerns Plasmodium berghei. The experiment in a line: Parasitaemia (%) in tail blood smears of Plasmodium berghei infected ICR mice (Mus musculus) at 0.5 mg/kg/day after 4 days. The class given is functional. A digest of the protocol: as §1
Assay [20] relates to Plasmodium berghei. Nature of the assay: Percent parasitaemia in tail blood smears from Plasmodium berghei infected ICR mice (Mus musculus) at 0.5-mg/kg/day after 4 days. It counts as functional. A digest of the protocol: as §1
Assay [21] in a line: The compound was tested for survival of the ICR mice (infected with Plasmodium berghei) as a symptom indicative of toxicity on day 4, at different doses 20 mg/kg/day. It counts as functional, Mus musculus. Put shortly:
as §2

For the molecule `C[C@@H](O)C1=C[C@@H](n2cnc3c(N)ncnc32)[C@H](O)[C@@H]1O`, the Parasitemia in the assay on Plasmodium berghei [1] came to 21%; in the assay with Plasmodium berghei [2], 21%; in the assay with Plasmodium berghei [5], 21%; in the assay on Plasmodium berghei [6], 2%; with Plasmodium berghei [8], 2%; with Plasmodium berghei [12] it was 5%. The molecule further gave a Parasitemia with Plasmodium berghei [16] of 10%. The Survival is 5 in assay [3]; 5 in assay [4]; 5 in [7]; 5 in [9]; 5 in [10]; 2 in assay [13]. This molecule also gave a Survival in [14] of 5. The IC50 with Plasmodium falciparum was 0.1 µM; in [11] it was 1.1 µM; in the assay with Vero it was > 1800 µM. This molecule had an EC50 in [15] of 1 mg/kg/day.
As to `CCN(CC)CCCC(C)Nc1ccnc2cc(Cl)ccc12` (stereo not given) [CHLOROQUINE], the Parasitemia in the assay with Plasmodium berghei [17] was determined as 21%; in the assay on Plasmodium berghei [2] it was 21%; in the assay with Plasmodium berghei [18], 1%; in the assay with Plasmodium berghei [6], 3%; in the assay on Plasmodium berghei [8], 2%; with Plasmodium berghei [12], 7%. In addition, the Parasitemia in the assay on Plasmodium berghei [19] was determined as 20%; in the assay with Plasmodium berghei [16], 18%. For the same molecule, the Survival in [3], in assay [4], in assay [7], in assay [9], in assay [10] and in assay [13] was 5 in each case. In assay [14], this molecule returned a Survival of 5. In addition, in [15], the EC50 was found to be 1.8 mg/kg/day.
As to `Nc1ncnc2c1ncn2[C@@H]1C=C(CO)[C@@H](O)[C@H]1O` [NEOPLANOCIN A], the Parasitemia in the assay with Plasmodium berghei [1] is on record as 20%; with Plasmodium berghei [2], 21%; in the assay on Plasmodium berghei [6] it was 12%; in the assay on Plasmodium berghei [20], 21%; in the assay on Plasmodium berghei [12], 21%; with Plasmodium berghei [16] it was 21%. The Survival in assay [3] was 5; in assay [4], 5; in assay [7] it was 0; in [9], 5; in assay [21] it was 0; in assay [10], 5. This molecule also gave a Survival in assay [14] of 5. The IC50 in the assay with Plasmodium falciparum came out at 0.2 µM; in assay [11], 0.22 µM. Moreover, in [15], the EC50 was > 5 mg/kg/day.
